Screening results from PubChem BioAssay.
HUVEC prolif 384: blocks proliferation of human endothelial cells; HUVEC proliferation, CellTiter-Glo luminescence, 72 h; hits give low values; viability, % at 10 µM (by protocol); hit rate 1.1% among 86,000;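 active = viability at or below 30%; inactive = viability above 30%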;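 also: 100% = median luminescence of DMSO-only cell control wells on each plate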
PTEN del growth: PTEN-deleted cell growth suppression | HCT116 PTEN-null viability, CellTiter-Glo, 60 h; hits give low values | viability, % at 10 µM | hit rate 1.2% among 140,000;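 active = viability at or below a set limit, 4 SD under the median of all tested compounds, cut at about 3.7% in these data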;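 also: PTEN knockout HCT116 line with beta catenin targeted HCT116 as companion control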
bCat KO growth: beta-catenin-lacking colon tumor cell growth suppression. hit rate 1.5% among 140,000. viability, % at 10 µM. HCT116 beta-catenin knockout viability, CellTiter-Glo, 60 h; hits give low values;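 active = viability at or under a set limit, the compound median less 4 SD, cut at about 6% in these data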;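 also: 0% = Hyamine 1622 control at 20 µM and 100% = untreated cell control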
H69AR inhibit: growth inhibitors of human H69AR lung tumor cells; H69AR lung tumor viability, ATP luminescence, 72 h; hits give low values; viability, % at 10 µM; hit rate 6% among 85,000; AID 598;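 active = viability at or below 40%; inactive = viability above 40%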;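 also: multidrug resistant small cell line overexpressing MRP-1 efflux transporter; 100% = mean luminescence of untreated control wells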
Lung fibro prol: blocks proliferation of human lung fibroblasts | viability, % at 10 µM | LL 47 human lung fibroblast viability, ATP luminescence; hits give low values | hit rate 1.1% among 85,000;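 active = viability at or below 50% in the single dose screen; inactive = viability above 50%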;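 also: compound exposure lasted 72 h before the ATP readout; 100% = median luminescence of untreated cell-only wells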
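Benchmarks: Cell-only wells, no compound | Test system: LL 47 human lung fibroblasts, passage 12 or lower | Input: 1,150 cells/well | Measured by: CellTiter-Glo luminescence measuring cellular ATP | Medium: IMEM, 15% FBS supplement | Schedule: Overnight attachment after seeding, then 72 h compound exposure at 37 °C | Doses: Compound addition at 0.1% DMSO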
* = called active by the depositor; . = not tested or not shown. The entries come from a sample that favours hits as a whole.

SMILES | HUVEC prolif 384 | PTEN del growth | bCat KO growth | H69AR inhibit | Lung fibro prol
O=C1c2ccccc2NC(c2ccc(-c3ccc(Br)cc3)o2)N1O (centres undefined) | . | 3.4* | 4.5* | . | .
COc1ccc(Cn2nnnc2CN(Cc2cc3cc(C)ccc3[nH]c2=O)C2CCCC2)cc1 | 78.0 | 53.8 | 65.7 | 51.4 | 88.6
Cc1nc(-c2ccccn2)sc1C(=O)Nc1ccc(Cl)c(Cl)c1 | . | 77.7 | 76.2 | . | .
O=S(=O)(/N=C(\Sc1ccc(Cl)cc1)c1ccccc1)c1ccccc1 | 60.8 | 68.1 | 42.6 | 38.7* | 72.8
COc1cc(CNCCN2CCOCC2)ccc1OCc1ccc(Cl)cc1 | . | 71.9 | 74.8 | . | .
CC(C)Cn1c(N)c(C(=O)NCCN2CCOCC2)c2nc3ccccc3nc21 | 90.3 | 81.7 | 93.2 | 45.9 | 93.5
Cc1cccc(C(=O)c2c[nH]cc2-c2ccccc2)c1 | . | 93.8 | 92.9 | . | .
O=C(CN(Cc1ccccc1)C(=O)CSc1nnc(COc2ccccc2)o1)NC1CCCC1 | 93.7 | 70.9 | 69.8 | 72.9 | 97.5
COc1ccc(N(C(=O)c2ccc(F)cc2)C2=CC3CCC(C2)N3C)cc1 (centres undefined) | 87.3 | 108.4 | 96.6 | 88.4 | 99.4
N/C(Cc1ccc(Cl)cc1)=N\OC(=O)c1ccc2ccccc2c1 | 5.6* | 57.3 | 55.0 | 3.2* | 83.0
CCN1CCN(c2ncc(C(=O)Nc3c(F)cc(F)cc3Br)c3ccccc23)CC1 | 58.6 | 19.9 | 15.5 | 21.4* | 82.7
Cc1ccc(CN(Cc2ccco2)S(=O)(=O)c2ccc(S(=O)(=O)NCC3CCCO3)cc2)cc1 (centres undefined) | . | 86.6 | 85.1 | . | .
Cn1c(SCC(=O)N2c3ccccc3CCc3ccccc32)nnc1-c1ccc(O)cc1 | . | 84.7 | 89.8 | . | .
COc1ccc(-c2nc3ccc([N+](=O)[O-])cc3o2)cc1 | . | 28.4 | 41.3 | . | .
CCOC(=O)COc1c(Cl)cc(C2NC(=S)NC(c3ccccc3)=C2C(C)=O)cc1OCC (centres undefined) | . | 91.1 | 86.2 | . | .
COC(=O)c1ccc(S(=O)(=O)N(Cc2cc3cc4c(cc3[nH]c2=O)OCO4)C2CCCCC2)cc1 | 94.3 | . | . | 38.7* | 106.5
O=[N+]([O-])c1cc2c(cc1/C=N/Nc1nc(N3CCCC3)nc(N3CCCC3)n1)OCO2 | . | 92.1 | 88.5 | . | .
CC(C)(C)n1nnnc1C(c1cccs1)N(Cc1cccnc1)Cc1ccccc1Cl (centres undefined) | 70.2 | 12.1 | 13.1 | 4.0* | 89.0
Cc1nn(-c2ccccc2)c2[nH]c(=O)c(CNCc3ccc4c(c3)OCO4)cc12 | 91.1 | 89.2 | 82.4 | 92.1 | 87.8
Nc1c(N(C(=O)Nc2ccc(Cl)c(Cl)c2)C2CCCC2)c(=O)[nH]c(=O)n1Cc1ccccc1 | . | 1.4* | 1.4* | . | .
O=S(=O)(/C=C/c1ccccc1)Oc1ccccc1 | 77.0 | . | 96.7 | 7.4* | 64.4
CCOC(=O)c1c2ccc(OCC(=O)N/N=C/c3ccc(Cl)cc3)cc2n2ccccc12 | . | 2.3* | 1.8* | . | .
CCOc1cc(-c2c(C#N)c(N)nc3c2CCCC3C)ccc1O (centres undefined) | 76.1 | 101.5 | 84.3 | 31.1* | 95.7
COc1ccc(O)c(-c2cc(-c3cccs3)[nH]n2)c1 | 71.7 | 60.9 | 40.7 | 63.6 | 76.9
CCOC(=O)c1c(C)oc2ccc(OC(=O)COc3c(F)c(F)c(F)c(F)c3F)cc12 | . | 102.3 | 89.7 | . | .
SMILES | HUVEC prolif 384 | PTEN del growth | bCat KO growth | H69AR inhibit | Lung fibro prol
O=C(/C=C/c1ccccc1)CC(O)(c1ccccc1)C(F)(F)C(F)F (centres undefined) | 5.3* | . | 2.8* | 1.3* | 32.5*
O=C(Cn1cnc2ccccc21)N/N=C/C(Br)=C/c1ccccc1 | . | 47.9 | 47.4 | . | .
CCC(C)n1c(SCc2ccccc2)nc2ccsc2c1=O (centres undefined) | . | 74.3 | 80.0 | . | .
Cc1ccc2nc(-c3ccc(N4C(=N)SC5CS(=O)(=O)CC54)cc3)sc2c1 (centres undefined) | . | 75.1 | 74.8 | . | .
CC(=O)Nc1sc2c(c1C(N)=O)CCC2 | 93.1 | 87.5 | 84.3 | 83.4 | 107.3
COc1cccc(NC(=O)NC2(C(F)(F)F)Oc3ccccc3O2)c1 | 97.8 | 59.0 | 51.9 | 23.2* | 89.3
c1ccc(-c2nc(NCC3CCCO3)c3ccccc3n2)nc1 (centres undefined) | . | 6.1 | 6.0* | . | .
O=c1cc(O)c2c(=O)n(-c3ccccc3)c3ccccc3c2o1 | 86.7 | 75.6 | 80.8 | 12.4* | 100.0
CC1=NN(C(=O)c2cc(C)nn2C)C(O)(C(F)(F)F)C1 (centres undefined) | . | 100.7 | 94.9 | . | .
